Measurements reported in ChEMBL document CHEMBL4152256, “Structure-activity relationship of new antimalarial 1-aryl-3-susbtituted propanol derivatives: Synthesis, preliminary toxicity profiling, parasite life cycle stage studies, target exploration, and targeted delivery” (Eur J Med Chem, 2018).

Columns and labels:
[1] = Genotoxicity in Salmonella typhimurium TA1535 harboring pSK1002 assessed as umu gene induction at 0.001 mg/ml in presence of Sprague-Dawley rat liver S9 fraction after by SOS/umu assay relative to control; assay type: toxicity, organism-based; conditions: salmonella enterica subsp. enterica serovar typhimurium, read-out: FC
[2] = Genotoxicity in Salmonella typhimurium TA1535 harboring pSK1002 assessed as survival at 0.5 mg/ml in presence of Sprague-Dawley rat liver S9 fraction after by SOS/umu assay relative to control; assay type: toxicity, organism-based; conditions: salmonella enterica subsp. enterica serovar typhimurium, read-out: Survival
[3] = Genotoxicity in Salmonella typhimurium TA1535 harboring pSK1002 assessed as umu gene induction at 0.004 mg/ml in absence of Sprague-Dawley rat liver S9 fraction after by SOS/umu assay relative to control; assay type: toxicity, organism-based; conditions: salmonella enterica subsp. enterica serovar typhimurium, read-out: FC
[4] = Genotoxicity in Salmonella typhimurium TA1535 harboring pSK1002 assessed as survival at 0.25 mg/ml in presence of Sprague-Dawley rat liver S9 fraction after by SOS/umu assay relative to control; assay type: toxicity, organism-based; conditions: salmonella enterica subsp. enterica serovar typhimurium, read-out: Survival
[5] = tested on: Plasmodium berghei; experiment: Antiplasmodial activity against Plasmodium berghei ANKA infected in mouse assessed as inhibition of parasitemia at 50 mg/kg/day, po for 4 consecutive days starting from 2 hrs post infection by MSF assay relative to control; assay type: functional
How it was run: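 Swiss male mice (20 ± 2 g) infected ip with 10^7 P. berghei ANKA parasitized cells (day 0). Five per group dosed orally 2 h after infection and daily on days 0–3. Test compounds at 50 mg/kg/day in water:DMSO; chloroquine diphosphate at 3 mg/kg/day; vehicle controls. Parasitemia measured on day 4 by MSF assay; survival checked daily.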

[6] = Genotoxicity in Salmonella typhimurium TA1535 harboring pSK1002 assessed as umu gene induction at 1 mg/ml in absence of Sprague-Dawley rat liver S9 fraction after by SOS/umu assay relative to control; assay type: toxicity, organism-based; conditions: salmonella enterica subsp. enterica serovar typhimurium, read-out: FC
[7] = Genotoxicity in Salmonella typhimurium TA1535 harboring pSK1002 assessed as survival at 0.002 mg/ml in absence of Sprague-Dawley rat liver S9 fraction after by SOS/umu assay relative to control; assay type: toxicity, organism-based; conditions: salmonella enterica subsp. enterica serovar typhimurium, read-out: Survival
[8] = Solubility of the compound in DSPC:cholesterol:DSPE-PEG2000-Mal:DOPE-Rho lipid mixture at 250 uM; assay type: physicochemical
How it was run: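 Compound added at 250 µM drug to the initial liposome lipid mixture (10 mM total lipid); precipitation and UV-visible absorbance above 300 nm assessed after encapsulation, removal of unencapsulated material and extraction with 1% w/v SDS in RPMI-A.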

[9] = Genotoxicity in Salmonella typhimurium TA1535 harboring pSK1002 assessed as survival at 0.001 mg/ml in presence of Sprague-Dawley rat liver S9 fraction after by SOS/umu assay relative to control; assay type: toxicity, organism-based; conditions: salmonella enterica subsp. enterica serovar typhimurium, read-out: Survival
[10] = Genotoxicity in Salmonella typhimurium TA1535 harboring pSK1002 assessed as umu gene induction at 0.5 mg/ml in presence of Sprague-Dawley rat liver S9 fraction after by SOS/umu assay relative to control; assay type: toxicity, organism-based; conditions: salmonella enterica subsp. enterica serovar typhimurium, read-out: FC
[11] = Genotoxicity in Salmonella typhimurium TA1535 harboring pSK1002 assessed as survival at 0.5 mg/ml in absence of Sprague-Dawley rat liver S9 fraction after by SOS/umu assay relative to control; assay type: toxicity, organism-based; conditions: salmonella enterica subsp. enterica serovar typhimurium, read-out: Survival
[12] = Genotoxicity in Salmonella typhimurium TA1535 harboring pSK1002 assessed as umu gene induction at 0.008 mg/ml in absence of Sprague-Dawley rat liver S9 fraction after by SOS/umu assay relative to control; assay type: toxicity, organism-based; conditions: salmonella enterica subsp. enterica serovar typhimurium, read-out: FC
[13] = Genotoxicity in Salmonella typhimurium TA1535 harboring pSK1002 assessed as survival at 0.002 mg/ml in presence of Sprague-Dawley rat liver S9 fraction after by SOS/umu assay relative to control; assay type: toxicity, organism-based; conditions: salmonella enterica subsp. enterica serovar typhimurium, read-out: Survival
[14] = Genotoxicity in Salmonella typhimurium TA1535 harboring pSK1002 assessed as survival at 0.25 mg/ml in absence of Sprague-Dawley rat liver S9 fraction after by SOS/umu assay relative to control; assay type: toxicity, organism-based; conditions: salmonella enterica subsp. enterica serovar typhimurium, read-out: Survival
[15] = Genotoxicity in Salmonella typhimurium TA1535 harboring pSK1002 assessed as umu gene induction at 0.5 mg/ml in absence of Sprague-Dawley rat liver S9 fraction after by SOS/umu assay relative to control; assay type: toxicity, organism-based; conditions: salmonella enterica subsp. enterica serovar typhimurium, read-out: FC
[16] = Genotoxicity in Salmonella typhimurium TA1535 harboring pSK1002 assessed as survival at 0.063 mg/ml in absence of Sprague-Dawley rat liver S9 fraction after by SOS/umu assay relative to control; assay type: toxicity, organism-based; conditions: salmonella enterica subsp. enterica serovar typhimurium, read-out: Survival
[17] = tested on: Plasmodium falciparum; experiment: Antiplasmodial activity against Plasmodium falciparum D6 after 72 hrs by MSF assay; assay type: functional, organism-based; conditions: D6, 72 h
How it was run: (§1)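 D6 and C235 strains from the Walter Reed Army Institute of Research were tested by the Malaria SYBR Green-I fluorescence assay.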

[18] = Genotoxicity in Salmonella typhimurium TA1535 harboring pSK1002 assessed as umu gene induction at 0.25 mg/ml in absence of Sprague-Dawley rat liver S9 fraction after by SOS/umu assay relative to control; assay type: toxicity, organism-based; conditions: salmonella enterica subsp. enterica serovar typhimurium, read-out: FC
[19] = Genotoxicity in Salmonella typhimurium TA1535 harboring pSK1002 assessed as survival at 1 mg/ml in absence of Sprague-Dawley rat liver S9 fraction after by SOS/umu assay relative to control; assay type: toxicity, organism-based; conditions: salmonella enterica subsp. enterica serovar typhimurium, read-out: Survival
[20] = Genotoxicity in Salmonella typhimurium TA1535 harboring pSK1002 assessed as survival at 1 mg/ml in presence of Sprague-Dawley rat liver S9 fraction after by SOS/umu assay relative to control; assay type: toxicity, organism-based; conditions: salmonella enterica subsp. enterica serovar typhimurium, read-out: Survival
[21] = Genotoxicity in Salmonella typhimurium TA1535 harboring pSK1002 assessed as umu gene induction at 0.25 mg/ml in presence of Sprague-Dawley rat liver S9 fraction after by SOS/umu assay relative to control; assay type: toxicity, organism-based; conditions: salmonella enterica subsp. enterica serovar typhimurium, read-out: FC
[22] = tested on: Plasmodium berghei; experiment: Antiplasmodial activity against Plasmodium berghei ANKA infected in mouse assessed as mouse survival time at 50 mg/kg/day, po for 4 consecutive days starting from 2 hrs post infection by MSF assay; assay type: functional
How it was run: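 Swiss male mice (20 ± 2 g) infected i.p. with 10^7 P. berghei ANKA parasitized cells in 0.1 mL 0.9% saline (day 0). Oral dosing began 2 h post-infection and continued daily on days 0–3, five mice per batch. Test drugs were given at 50 mg/kg/day in water:DMSO and chloroquine diphosphate at 3 mg/kg/day; a vehicle control was included. Survival was checked daily, and parasitemia was read on day 4 by modified MSF assay.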

[23] = tested on: Plasmodium falciparum; experiment: Antiplasmodial activity against multidrug-resistant Plasmodium falciparum C235 after 72 hrs by MSF assay; assay type: functional, organism-based; conditions: C235, 72 h; how it was run: as §1
[24] = tested on: Plasmodium berghei; experiment: Antiplasmodial activity against GFP-fused Plasmodium berghei sporozoites infected in human HepG2A16 cells treated simultaneously with infection by fluorescence microscopic analysis; assay type: functional, organism-based
How it was run: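 HepG2-A16 cells (3 × 10^4/well, collagen-coated) infected with PbGFP sporozoites (5 × 10^3 to 1 × 10^4/well) and treated at the same time. Top concentration 10 µg/mL in DMEM, seven serial dilutions. Medium and compound renewed at 3 h and every 24 h. After 40 h at 37 °C: methanol fixation, anti-Plasmodium Hsp70 immunolabeling, Alexa 594 secondary, DAPI; high-content imaging.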

[25] = tested on: Plasmodium falciparum; experiment: Antiplasmodial activity against Plasmodium falciparum FCR-3 sporozoites infected in human primary hepatocytes treated simultaneously with infection by DAPI staining based HCS analysis; assay type: functional, organism-based, FCR-3/Gambia

| Structure (SMILES) | fold induction at 0.001 mg/ml [1] | viability at 0.5 mg/ml [2] [%] | fold induction at 0.004 mg/ml [3] | viability at 0.25 mg/ml [4] [%] | fold induction at 1 mg/ml [6] | viability at 0.002 mg/ml [7] [%] | solubility [8] | viability at 0.001 mg/ml [9] [%] | fold induction at 0.5 mg/ml [10] | viability at 0.5 mg/ml [11] [%] | fold induction at 0.008 mg/ml [12] | viability at 0.002 mg/ml [13] [%] | viability at 0.25 mg/ml [14] [%] | fold induction at 0.5 mg/ml [15] | viability at 0.063 mg/ml [16] [%] | IC50 [17] [nM] | fold induction at 0.25 mg/ml [18] | viability at 1 mg/ml [19] [%] | viability at 1 mg/ml [20] [%] | fold induction at 0.25 mg/ml [21] | also measured |
| --- | --- | --- | --- | --- | --- | --- | --- | --- | --- | --- | --- | --- | --- | --- | --- | --- | --- | --- | --- | --- | --- |
| COc1ccccc1C1=CCN(CCC(O)c2ccc(F)cc2)CC1 (centres undefined) | 1.2 | 82.1 | 1.1 | 73 | 0.3 | 103 | Insoluble | 103 | 1.3 | 19.4 | 1 | 87.2 | 92.3 | 2.3 | 101 | 3730 | 1.3 | 82.3 | 32.2 | 1.1 | inhibition in vivo at 50 mg/kg/day [5]: ≤ 50%; MSD [22]: 6 days; IC50 [23]: 3690 nM |
| OC(CCN1CCN(c2ccccc2C(F)(F)F)CC1)c1ccc(F)c2ccccc12 (stereo in doubt; 55) | 0.3 | 168 | 1.1 | 95.4 | 0.3 | 51.4 | Insoluble | 106 | 0.4 | 175 | 0.9 | 120 | 207 | 0.7 | 138 | 100 | 0.1 | 229 | 164 | 0.7 | IC50 [24]: Not Active; MSD [22]: 8 days; IC50 [23]: 140 nM |
| OC(CCN1CCN(c2ccccc2C(F)(F)F)CC1)c1ccc(F)cc1 (centres undefined) | 1.1 | 37.2 | 0.9 | 24.6 | 0.1 | 110 | Insoluble | 84.6 | 1.2 | 129 | 0.8 | 90.4 | 70.1 | 0.2 | 28.6 |  | 0.5 | 244 | 97 | 1.3 |  |
| N#Cc1ccc(N2CCC(NCCC(O)c3ccc(F)c4ccccc34)CC2)c(C(F)(F)F)c1 (stereo in doubt; 72) | 0.8 |  | 0.9 |  |  | 110 | Soluble | 121 |  |  | 0.8 | 136 |  |  | 54.7 | 80 |  |  |  |  | inhibition in vivo at 50 mg/kg/day [5]: 80.4%; IC50 ([24]; Plasmodium berghei, HepG2A16, read-out: IC50): 2700 nM; IC50 [25]: Not Active; MSD [22]: 10 days; IC50 [23]: 120 nM |
